Test results reported in ChEMBL document CHEMBL1629431, “Synthesis and antitumor activity of some 2, 3-disubstituted quinazolin-4(3H)-ones and 4, 6- disubstituted- 1, 2, 3, 4-tetrahydroquinazolin-2H-ones” (2010).

Legend:
Assay type in all cases: functional
U-251 = experiment: Growth inhibition of human U251 cells at 10 uM after 48 hrs by coulter counter method; details: U-251, 48 h, read-out: GI
Procedure, shortened: (§1)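 Single high-dose NCI 60-cell-line panel screen across nine tumor subpanels. Test solutions (0.2 mL) were added in duplicate to wells holding 1.8 mL of culture at 6 × 10⁴ cells/mL. Controls got PBS and DMSO at identical dilutions. Incubation was 48 h at 37 °C in humidified 5% CO₂. Cells were diluted 10-fold in saline, Coulter-counted and dilution-corrected. Results were expressed as percent growth inhibition versus control.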

UO-31 = experiment: Growth inhibition of human UO31 cells at 10 uM after 48 hrs by coulter counter method; details: UO-31, 48 h, read-out: GI; procedure, shortened: as §1
T47D = experiment: Growth inhibition of human T47D cells at 10 uM after 48 hrs by coulter counter method; details: read-out: GI; procedure, shortened: as §1
NCI-H226 = experiment: Growth inhibition of human NCI-H226 cells at 10 uM after 48 hrs by coulter counter method; details: NCI-H226, 48 h, read-out: GI; procedure, shortened: as §1
BT-549 = experiment: Growth inhibition of human BT549 cells at 10 uM after 48 hrs by coulter counter method; details: BT-549, 48 h, read-out: GI; procedure, shortened: as §1
OVCAR-8 = experiment: Growth inhibition of human OVCAR8 cells at 10 uM after 48 hrs by coulter counter method; details: OVCAR-8, 48 h, read-out: GI; procedure, shortened: as §1
CCRF-CEM = experiment: Growth inhibition of human CCRF-CEM cells at 10 uM after 48 hrs by coulter counter method; details: read-out: GI; procedure, shortened: as §1
NCI-H522 = experiment: Growth inhibition of human NCI-H522 cells at 10 uM after 48 hrs by coulter counter method; details: NCI-H522, 48 h, read-out: GI; procedure, shortened: as §1
SN12C = experiment: Growth inhibition of human SN12C cells at 10 uM after 48 hrs by coulter counter method; details: read-out: GI; procedure, shortened: as §1
786-0 = experiment: Growth inhibition of human 786-0 cells at 10 uM after 48 hrs by coulter counter method; details: 786-0, 48 h, read-out: GI; procedure, shortened: as §1
M14 = experiment: Growth inhibition of human M14 cells at 10 uM after 48 hrs by coulter counter method; details: M14, 48 h, read-out: GI; procedure, shortened: as §1
MOLT-4 = experiment: Growth inhibition of human MOLT4 cells at 10 uM after 48 hrs by coulter counter method; details: MOLT-4, 48 h, read-out: GI; procedure, shortened: as §1
KM12 = experiment: Growth inhibition of human KM12 cells at 10 uM after 48 hrs by coulter counter method; details: KM12, 48 h, read-out: GI; procedure, shortened: as §1
MCF7 = experiment: Growth inhibition of human MCF7 cells at 10 uM after 48 hrs by coulter counter method; details: MCF7, 48 h, read-out: GI; procedure, shortened: as §1
UACC-62 = experiment: Growth inhibition of human UACC62 cells at 10 uM after 48 hrs by coulter counter method; details: UACC-62, 48 h, read-out: GI; procedure, shortened: as §1
SK-MEL-2 = experiment: Growth inhibition of human SK-MEL-2 cells at 10 uM after 48 hrs by coulter counter method; details: SK-MEL-2, 48 h, read-out: GI; procedure, shortened: as §1
PC-3 = experiment: Growth inhibition of human PC3 cells at 10 uM after 48 hrs by coulter counter method; details: PC-3, 48 h, read-out: GI; procedure, shortened: as §1
MDA-MB-468 = experiment: Growth inhibition of human MDA-MB-468 cells at 10 uM after 48 hrs by coulter counter method; details: MDA-MB-468, 48 h, read-out: GI; procedure, shortened: as §1
CAKI-1 = experiment: Growth inhibition of human Caki1 cells at 10 uM after 48 hrs by coulter counter method; details: CAKI-1, 48 h, read-out: GI; procedure, shortened: as §1
SK-MEL-28 = experiment: Growth inhibition of human SK-MEL-28 cells at 10 uM after 48 hrs by coulter counter method; details: SK-MEL-28, 48 h, read-out: GI; procedure, shortened: as §1
SK-OV-3 = experiment: Growth inhibition of human SKOV3 cells at 10 uM after 48 hrs by coulter counter method; details: SK-OV-3, 48 h, read-out: GI; procedure, shortened: as §1
[1] = Growth inhibition of human Hs 578T cells at 10 uM after 48 hrs by coulter counter method; details: read-out: GI; procedure, shortened: as §1
OVCAR-4 = experiment: Growth inhibition of human OVCAR4 cells at 10 uM after 48 hrs by coulter counter method; details: OVCAR-4, 48 h, read-out: GI; procedure, shortened: as §1
HCT-116 = experiment: Growth inhibition of human HCT116 cells at 10 uM after 48 hrs by coulter counter method; details: HCT-116, 48 h, read-out: GI; procedure, shortened: as §1
A549 = experiment: Growth inhibition of human A549 cells at 10 uM after 48 hrs by coulter counter method; details: A549, 48 h, read-out: GI; procedure, shortened: as §1
NCI-H23 = experiment: Growth inhibition of human NCI-H23 cells at 10 uM after 48 hrs by coulter counter method; details: NCI-H23, 48 h, read-out: GI; procedure, shortened: as §1
HL-60(TB) = experiment: Growth inhibition of human HL-60(TB) cells at 10 uM after 48 hrs by coulter counter method; details: HL-60, 48 h, read-out: GI
Procedure, shortened: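 Part of the NCI 60-cell-line single-high-dose panel. Cells were seeded at 6 × 10⁴ cells/mL with test solution in duplicate wells, alongside PBS/DMSO controls at identical dilutions. Plates were held 48 h at 37 °C in a humidified 5% CO₂ incubator. Cells were then diluted 10-fold in saline and counted by Coulter counter, with counts corrected for dilution. Results are percent growth of treated cells, reported as GI %.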

SF-268 = experiment: Growth inhibition of human SF268 cells at 10 uM after 48 hrs by coulter counter method; details: SF-268, 48 h, read-out: GI; procedure, shortened: as §1
K562 = experiment: Growth inhibition of human K562 cells at 10 uM after 48 hrs by coulter counter method; details: K562, 48 h, read-out: GI; procedure, shortened: as §1
MDA-MB-231 = experiment: Growth inhibition of human MDA-MB-231 cells at 10 uM after 48 hrs by coulter counter method; details: MDA-MB-231, 48 h, read-out: GI; procedure, shortened: as §1
HOP-92 = experiment: Growth inhibition of human HOP92 cells at 10 uM after 48 hrs by coulter counter method; details: HOP-92, 48 h, read-out: GI; procedure, shortened: as §1
HT-29 = experiment: Growth inhibition of human HT-29 cells at 10 uM after 48 hrs by coulter counter method; details: HT-29, 48 h, read-out: GI; procedure, shortened: as §1
SNB-75 = experiment: Growth inhibition of human SNB75 cells at 10 uM after 48 hrs by coulter counter method; details: SNB-75, 48 h, read-out: GI; procedure, shortened: as §1
SF-539 = experiment: Growth inhibition of human SF539 cells at 10 uM after 48 hrs by coulter counter method; details: SF-539, 48 h, read-out: GI; procedure, shortened: as §1
IGROV-1 = experiment: Growth inhibition of human IGROV1 cells at 10 uM after 48 hrs by coulter counter method; details: IGROV-1, 48 h, read-out: GI; procedure, shortened: as §1
COLO 205 = experiment: Growth inhibition of human COLO205 cells at 10 uM after 48 hrs by coulter counter method; details: COLO 205, 48 h, read-out: GI; procedure, shortened: as §1

Row | Compound | inhibition of growth at 10 µM (U-251) [%] | inhibition of growth at 10 µM (UO-31) [%] | inhibition of growth at 10 µM (T47D) [%] | inhibition of growth at 10 µM (NCI-H226) [%] | inhibition of growth at 10 µM (BT-549) [%] | inhibition of growth at 10 µM (OVCAR-8) [%] | inhibition of growth at 10 µM (NCI-H522) [%] | inhibition of growth at 10 µM (SN12C) [%] | inhibition of growth at 10 µM (786-0) [%] | inhibition of growth at 10 µM (M14) [%] | inhibition of growth at 10 µM (KM12) [%] | inhibition of growth at 10 µM (MCF7) [%] | inhibition of growth at 10 µM (UACC-62) [%] | inhibition of growth at 10 µM (SK-MEL-2) [%] | inhibition of growth at 10 µM (PC-3) [%] | inhibition of growth at 10 µM (MDA-MB-468) [%] | inhibition of growth at 10 µM (CAKI-1) [%] | inhibition of growth at 10 µM (SK-MEL-28) [%] | inhibition of growth at 10 µM (SK-OV-3) [%] | inhibition of growth at 10 µM [1] [%] | further results
1 | O=c1c2ccccc2nc(-n2ccnc2)n1-c1ccccc1 | 30 | 30 | 30 | 30 | 30 | 30 | 30 | 30 | 30 | 30 | 30 | 30 | 30 | 30 | 30 | 30 | 30 | 30 | 30 | 30 | inhibition of growth at 10 µM (CCRF-CEM): 30%; inhibition of growth at 10 µM (MOLT-4): 30%; inhibition of growth at 10 µM (OVCAR-4): 30%; inhibition of growth at 10 µM (HCT-116): 30%; inhibition of growth at 10 µM (A549): 30%; inhibition of growth at 10 µM (NCI-H23): 30%; inhibition of growth at 10 µM (HL-60(TB)): 30%; inhibition of growth at 10 µM (SF-268): 30%; inhibition of growth at 10 µM (K562): 30%; inhibition of growth at 10 µM (MDA-MB-231): 30%; inhibition of growth at 10 µM (HOP-92): 76.6%; inhibition of growth at 10 µM (HT-29): 30%; inhibition of growth at 10 µM (SNB-75): 30%; inhibition of growth at 10 µM (SF-539): 30%
2 | COc1ccc(-n2c(-n3ccnc3)nc3ccccc3c2=O)cc1 | 30 | 30 | 30 | 30 | 30 | 30 | 30 | 30 | 30 | 30 | 30 | 30 | 30 | 30 | 30 | 30 | 30 | 30 | 30 | 30 | inhibition of growth at 10 µM (CCRF-CEM): 30%; inhibition of growth at 10 µM (IGROV-1): 30%; inhibition of growth at 10 µM (COLO 205): 30%; inhibition of growth at 10 µM (OVCAR-4): 30%; inhibition of growth at 10 µM (HCT-116): 30%; inhibition of growth at 10 µM (A549): 30%; inhibition of growth at 10 µM (NCI-H23): 30%; inhibition of growth at 10 µM (HL-60(TB)): 30%; inhibition of growth at 10 µM (SF-268): 30%; inhibition of growth at 10 µM (K562): 30.8%; inhibition of growth at 10 µM (MDA-MB-231): 30%; inhibition of growth at 10 µM (HT-29): 30%; inhibition of growth at 10 µM (SNB-75): 30%; inhibition of growth at 10 µM (SF-539): 30%
3 | O=c1c2ccccc2nc(-n2ccnc2)n1-c1ccc(Cl)cc1 | 30 | 30 | 39 | 30 | 30 | 30 | 30 | 30 | 30 | 30 | 30 | 30 | 30 | 30 | 40.3 | 30 | 30 | 30 | 30 | 30 | inhibition of growth at 10 µM (IGROV-1): 30%; inhibition of growth at 10 µM (MOLT-4): 47.7%; inhibition of growth at 10 µM (COLO 205): 30%; inhibition of growth at 10 µM (OVCAR-4): 30%; inhibition of growth at 10 µM (HCT-116): 30%; inhibition of growth at 10 µM (A549): 30%; inhibition of growth at 10 µM (NCI-H23): 30%; inhibition of growth at 10 µM (HL-60(TB)): 30%; inhibition of growth at 10 µM (SF-268): 30%; inhibition of growth at 10 µM (K562): 37.1%; inhibition of growth at 10 µM (MDA-MB-231): 30%; inhibition of growth at 10 µM (HOP-92): 30%; inhibition of growth at 10 µM (HT-29): 30%; inhibition of growth at 10 µM (SNB-75): 30%; inhibition of growth at 10 µM (SF-539): 30%
